For 61 molecules, IC50 and Activity results are on record in ChEMBL document CHEMBL1158184, “Synthesis and anti-CVB 3 evaluation of substituted 5-nitro-2-phenoxybenzonitriles” (Bioorg Med Chem Lett, 2008).

For orientation: pIC50 means the IC50 on a negative log10 scale, so that one unit is a factor of ten.

One assay relates to Coxsackievirus B3. The assay is described as follows: Antiviral activity against Coxsackievirus B3 assessed as reduction of virus-induced cytopathogenicity after 3 days by MTS assay. In kind it is functional, organism-based. To be noted: Enterovirus B, 72 h. In short, it runs like this:
(§1)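 MTS-based CPE reduction assay. Confluent cell monolayers were infected with 100 CCID50 of virus and left 2 h at 37 °C for adsorption, then the inoculum was removed and serial compound dilutions were added. MTS/PMS was added for 2 h and OD was read at 498 nm. EC50 was derived from %CPE relative to uninfected and infected untreated controls.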
On the technique in general: Cytopathic effects are the visible damage that an infection or toxin causes in cultured cells.

The next assay concerns Coxsackievirus B1. Briefly: Antiviral activity against Coxsackievirus B1 in african green monkey Vero cells. It counts as functional. Summed up: as §1
The test system of the next assay is Coxsackievirus B2. The assay is described as follows: Antiviral activity against Coxsackievirus B2 in african green monkey Vero cells. In kind it is functional. In short, it runs like this:
as §1

For another assay, the system named is Coxsackievirus B4. The assay is described as follows: Antiviral activity against Coxsackievirus B4 in african green monkey Vero cells. It counts as functional. In short, it runs like this:
as §1

A further assay concerns Coxsackievirus B5. The assay is described as follows: Antiviral activity against Coxsackievirus B5 in african green monkey Vero cells. In kind it is functional. In short, it runs like this:
as §1

The next assay relates to Coxsackievirus B6. Briefly: Antiviral activity against Coxsackievirus B6 in african green monkey Vero cells. In kind it is functional. In short, it runs like this:
as §1

The test system of another assay is Coxsackievirus A24. The assay is described as follows: Antiviral activity against Coxsackievirus A24 in human MRC5 cells. It counts as functional. In short, it runs like this:
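MTS-based CPE-reduction assay. Confluent monolayers were infected with 100 CCID50 of virus and adsorbed for 2 h at 37 °C; virus was then removed and serial compound dilutions added. Cultures were incubated 3 days at 37 °C until complete CPE in the untreated virus control. After MTS/PMS for 2 h, OD was read at 498 nm, %CPE calculated against uninfected and infected-untreated controls, and EC50 derived.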

The test system of the next assay is Echovirus E9. The assay is described as follows: Antiviral activity against Echovirus 9 in human MRC5 cells. It counts as functional. Summed up:
as §1

In another assay the test system is Echovirus E11. Briefly: Antiviral activity against Echovirus 11 in human MRC5 cells. It counts as functional. Summed up: as §1
Another assay concerns enterovirus D68. Briefly: Antiviral activity against Enterovirus 68 in human MRC5 cells. It counts as functional. Summed up: as §1

pIC50: −log10 of the molar value.

Regarding `N#Cc1cc([N+](=O)[O-])ccc1Oc1ccc(Cl)cc1Br`, in the assay with Coxsackievirus B3, the negative-log IC50 (pIC50) was 5.43.
`COc1cccc(Oc2ccc([N+](=O)[O-])cc2C#N)c1`: the pIC50 in the assay with Coxsackievirus B3 is 4.92.
For `CN(C)c1cccc(Oc2ccc([N+](=O)[O-])cc2C#N)c1`, the pIC50 in the assay on Coxsackievirus B3 is 4.51.
Take `N#Cc1cc([N+](=O)[O-])ccc1Oc1cccc(Br)c1`: the pIC50 in the assay with Coxsackievirus B3 was 5.30.
Turning to `N#Cc1cc([N+](=O)[O-])ccc1Oc1ccc(Cl)cc1Cl`, the pIC50 with Coxsackievirus B3 is 4.89.
Take `C[S+]([O-])c1ccc(Oc2ccc([N+](=O)[O-])cc2C#N)cc1` (stereo not given): the pIC50 in the assay with Coxsackievirus B3 is 3.69.
As for `Cc1cc(Oc2ccc([N+](=O)[O-])cc2C#N)ccc1Cl`, the pIC50 with Coxsackievirus B3 was 5.70. Also, the Activity in the assay with Coxsackievirus B1 is 4.8 µM; in the assay with Coxsackievirus B2, 5.2 µM; in the assay with Coxsackievirus B4, more than 346 µM; with Coxsackievirus B5, 2.1 µM; in the assay with Coxsackievirus B6, more than 346 µM; with Coxsackievirus A24 it was 234 µM. Also, the Activity in the assay with Echovirus E9, in the assay on Echovirus E11 and with enterovirus D68 was more than 346 µM throughout.
As to `N#Cc1cc([N+](=O)[O-])ccc1Oc1ccccc1`, the pIC50 in the assay on Coxsackievirus B3 is 5.06. The Activity with Coxsackievirus B1 was 6.9 µM; in the assay on Coxsackievirus B2, 17 µM; with Coxsackievirus B4, 26 µM; in the assay with Coxsackievirus B5 it was 10 µM; with Coxsackievirus B6, 19 µM; with Coxsackievirus A24 it was more than 240 µM. The Activity in the assay with Echovirus E9, in the assay on Echovirus E11 and in the assay with enterovirus D68 was more than 416 µM throughout.
Take `N#Cc1cc([N+](=O)[O-])ccc1Oc1ccc(Br)cc1Cl`: the pIC50 in the assay with Coxsackievirus B3 was 5.43.
On to `N#Cc1cc([N+](=O)[O-])ccc1Oc1ccccc1Br`, for which the pIC50 with Coxsackievirus B3 is less than 3.84.
Consider `CC(=O)c1cccc(Oc2ccc([N+](=O)[O-])cc2C#N)c1`, for which the pIC50 with Coxsackievirus B3 was 4.24.
For the molecule `COc1ccc(Oc2ccc([N+](=O)[O-])cc2C#N)cc1`, in the assay on Coxsackievirus B3, the pIC50 is 4.34.
Still for that read-out and setting: as for `N#Cc1cccc(Oc2ccc([N+](=O)[O-])cc2C#N)c1`, the figure is 5.13.
On to `N#Cc1cc([N+](=O)[O-])ccc1Oc1ccc(Cl)c(Cl)c1`, for which, in the assay with Coxsackievirus B3, the negative logarithm of the IC50 (pIC50) was 5.19. Moreover, the Activity with Coxsackievirus B1 is 15 µM; in the assay with Coxsackievirus B2, 15 µM; in the assay on Coxsackievirus B4 it was 17 µM; with Coxsackievirus B5, 18 µM; in the assay on Coxsackievirus B6, 12 µM; in the assay with Coxsackievirus A24, 1.8 µM. In addition, the figures for the Activity in the assay with Echovirus E9, with Echovirus E11 and with enterovirus D68 were more than 324 µM, 6.7 µM and 12 µM, respectively.
As for `N#Cc1cc([N+](=O)[O-])ccc1Oc1cc(Cl)c(Cl)cc1Cl`, in the assay on Coxsackievirus B3, the pIC50 was 4.23.
On the same count and under the same terms, next, `CSc1ccc(Oc2ccc([N+](=O)[O-])cc2C#N)cc1`: 4.03; `Cc1ccc(Oc2ccc([N+](=O)[O-])cc2C#N)cc1`: 5.21; `CC(=O)Nc1ccc(Oc2ccc([N+](=O)[O-])cc2C#N)cc1`: less than 3.47.
On the same count and under the same terms, as for `N#Cc1cc([N+](=O)[O-])ccc1Oc1cccc([N+](=O)[O-])c1`, the figure is 4.42.
In the case of `N#Cc1cc([N+](=O)[O-])ccc1Oc1cc(Cl)cc(Cl)c1`, in the assay with Coxsackievirus B3, the pIC50 was less than 4.09.
Turning to `Cc1ccccc1Oc1ccc([N+](=O)[O-])cc1C#N`, in the assay on Coxsackievirus B3, the pIC50 was 4.24.
On to `N#Cc1cc([N+](=O)[O-])ccc1Oc1ccc([N+](=O)[O-])cc1`, for which, in the assay with Coxsackievirus B3, the pIC50 is 5.48. The Activity in the assay with Coxsackievirus A24, with Echovirus E9, with Echovirus E11 and in the assay on enterovirus D68 was more than 350 µM each time.
Take `N#Cc1cc([N+](=O)[O-])ccc1Oc1ccc(N)cc1`: the pIC50 with Coxsackievirus B3 is 3.97.
Turning to `N#Cc1cc([N+](=O)[O-])ccc1Oc1cccc(Cl)c1`, the pIC50 with Coxsackievirus B3 was 5.31.
Regarding `N#Cc1cc([N+](=O)[O-])ccc1Oc1cccc(NC(N)=S)c1`, the pIC50 in the assay on Coxsackievirus B3 is 3.63.
In the case of `N#Cc1cc([N+](=O)[O-])ccc1Oc1ccc(C(=O)O)cc1`, in the assay with Coxsackievirus B3, the pIC50 was less than 3.45.
Regarding `N#Cc1ccccc1Oc1ccc([N+](=O)[O-])cc1C#N`, the pIC50 in the assay with Coxsackievirus B3 is 4.96.
As for `N#Cc1cc([N+](=O)[O-])ccc1Oc1ccc([N+](=O)[O-])cc1Cl`, the pIC50 with Coxsackievirus B3 is 4.41.
In the case of `Cc1ccc(Oc2ccc([N+](=O)[O-])cc2C#N)cc1C`, the negative logarithm of the IC50 (pIC50) in the assay on Coxsackievirus B3 is 4.00.
Consider `N#Cc1cc([N+](=O)[O-])ccc1Oc1ccc(Cl)cc1`, for which the pIC50 with Coxsackievirus B3 is 5.30. The Activity in the assay on Echovirus E9, in the assay on Echovirus E11 and with enterovirus D68 was more than 364 µM throughout.
In the case of `N#Cc1cc([N+](=O)[O-])ccc1Oc1cccc(Cl)c1Cl`, the pIC50 in the assay with Coxsackievirus B3 was 5.31. Besides, the Activity in the assay with Coxsackievirus B1 is 3.3 µM; in the assay with Coxsackievirus B2 it was 8.6 µM; in the assay with Coxsackievirus B4, 17 µM; in the assay with Coxsackievirus B5, 4.8 µM; with Coxsackievirus B6, 10 µM; with Coxsackievirus A24 it was more than 309 µM. For the same molecule, the Activity in the assay with Echovirus E9, in the assay with Echovirus E11 and in the assay with enterovirus D68 was more than 323 µM throughout.
`N#Cc1cc([N+](=O)[O-])ccc1Oc1ccc(Cl)cc1N`: the pIC50 with Coxsackievirus B3 is less than 4.28.
Same read-out and setting: next, `N#Cc1cc([N+](=O)[O-])ccc1Oc1cccc(C(=O)O)c1`: less than 3.45.
As for `N#Cc1cc([N+](=O)[O-])ccc1Oc1cc(Cl)ccc1Cl`, the pIC50 with Coxsackievirus B3 was 5.42. Besides, the Activity in the assay with Echovirus E9, in the assay on Echovirus E11 and in the assay with enterovirus D68 was more than 323 µM each time.
`N#Cc1ccc(Oc2ccc([N+](=O)[O-])cc2C#N)c(Cl)c1`: in the assay on Coxsackievirus B3, the pIC50 was 5.14.
As for `N#Cc1cc([N+](=O)[O-])ccc1Oc1ccc(Br)cc1`, the pIC50 in the assay with Coxsackievirus B3 was 5.24.
Turning to `COc1ccccc1Oc1ccc([N+](=O)[O-])cc1C#N`, the pIC50 in the assay with Coxsackievirus B3 was 4.27.
In the case of `CC(C)c1cccc(Oc2ccc([N+](=O)[O-])cc2C#N)c1`, in the assay with Coxsackievirus B3, the negative logarithm of the IC50 (pIC50) is 4.40.
With `N#Cc1cc([N+](=O)[O-])ccc1Oc1ccc(Br)cc1Br`, the pIC50 in the assay on Coxsackievirus B3 is 5.21.
Turning to `N#Cc1cc([N+](=O)[O-])ccc1Oc1ccccc1Cl`, the pIC50 with Coxsackievirus B3 is 5.16. Also, the Activity in the assay on Coxsackievirus B1 was determined as 5.6 µM; in the assay with Coxsackievirus B2, 6.2 µM; in the assay with Coxsackievirus B4, 14 µM; in the assay on Coxsackievirus B5, 3.1 µM; in the assay on Coxsackievirus B6 it was 8.1 µM; in the assay with Coxsackievirus A24, 23 µM. In addition, the Activity is 35 µM in the assay on Echovirus E9, 35 µM in the assay on Echovirus E11 and 22 µM in the assay with enterovirus D68.
Turning to `N#Cc1ccc(Oc2ccc([N+](=O)[O-])cc2C#N)cc1`, in the assay with Coxsackievirus B3, the pIC50 is 5.39.
For `N#Cc1cc([N+](=O)[O-])ccc1Oc1ccc(Br)c(Cl)c1`, in the assay with Coxsackievirus B3, the pIC50 is 5.17.
The same measure, in the same setting: as for `CCc1cc(Oc2ccc([N+](=O)[O-])cc2C#N)ccc1Cl`, the figure is less than 3.48; as for `CC(=O)Nc1cccc(Oc2ccc([N+](=O)[O-])cc2C#N)c1`, 3.92.
For the molecule `Cc1cc(Oc2ccc([N+](=O)[O-])cc2C#N)ccc1Br`, the negative-log IC50 (pIC50) with Coxsackievirus B3 was 5.59.
Still for that read-out and setting: next, `N#Cc1cc([N+](=O)[O-])ccc1Oc1cccc(I)c1`: 5.24; `N#Cc1cc([N+](=O)[O-])ccc1Oc1cccc(NC(N)=O)c1`: less than 3.47; `Cc1cc(C)cc(Oc2ccc([N+](=O)[O-])cc2C#N)c1`: less than 3.49.
The same measure, in the same setting: next, `Cc1cc(Oc2ccc([N+](=O)[O-])cc2C#N)ccc1[N+](=O)[O-]`: 4.96; `N#Cc1cc([N+](=O)[O-])ccc1Oc1ccc(C(N)=O)cc1`: less than 3.45; `N#Cc1cc([N+](=O)[O-])ccc1Oc1c(Cl)cc(Cl)cc1Cl`: 4.14.
In the case of `CC(=O)c1ccc(Oc2ccc([N+](=O)[O-])cc2C#N)cc1`, the pIC50 in the assay with Coxsackievirus B3 is 4.46.
`Cc1cc(Cl)ccc1Oc1ccc([N+](=O)[O-])cc1C#N`: in the assay with Coxsackievirus B3, the pIC50 was 4.96.
Consider `Cc1cccc(Oc2ccc([N+](=O)[O-])cc2C#N)c1`, for which, in the assay on Coxsackievirus B3, the negative logarithm of the IC50 (pIC50) was 5.19. The Activity with Coxsackievirus B1 worked out at 8.9 µM; with Coxsackievirus B2 it was 11 µM; with Coxsackievirus B4, 22 µM; with Coxsackievirus B5 it was 13 µM; with Coxsackievirus B6 it was 22 µM; in the assay on Coxsackievirus A24 it was 19 µM. Moreover, the Activity with Echovirus E9 was more than 393 µM; in the assay on Echovirus E11, more than 393 µM; in the assay on enterovirus D68, 76 µM.
For `CS(=O)(=O)c1ccc(Oc2ccc([N+](=O)[O-])cc2C#N)cc1`, the negative logarithm of the IC50 (pIC50) in the assay on Coxsackievirus B3 is 3.76.
For `N#Cc1cc([N+](=O)[O-])ccc1Oc1ccc(I)cc1`, the pIC50 with Coxsackievirus B3 was 5.24.
For the molecule `N#Cc1cc([N+](=O)[O-])ccc1Oc1cccc(N)c1`, the pIC50 in the assay with Coxsackievirus B3 was 3.62.
For the molecule `N#Cc1cc([N+](=O)[O-])ccc1Oc1ccc(N)c([N+](=O)[O-])c1`, the pIC50 in the assay on Coxsackievirus B3 is 5.00.
On to `N#Cc1cc([N+](=O)[O-])ccc1Oc1ccc(CO)cc1`, for which the pIC50 with Coxsackievirus B3 was 3.92.
`CC(C)(C)c1ccc(Oc2ccc([N+](=O)[O-])cc2C#N)cc1`: in the assay on Coxsackievirus B3, the pIC50 was less than 3.47.
With `N#Cc1cc([N+](=O)[O-])ccc1Oc1ccc(Cl)c(Cl)c1Cl`, the pIC50 with Coxsackievirus B3 was less than 3.84.
